Assays:
[1] = Trolox equivalent antioxidant capacity; conditions: TEAC assay, result in words
In short: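 Radical quenching was measured with the cationic radical of 2,2′-azino-bis(3-ethylbenzthiazoline-6-sulphonic acid) as substrate, in EtOH at 25 °C. Absorbance was read at 734 nm, and capacity is expressed relative to the vitamin E analog Trolox as Trolox equivalents.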

[2] = target: Electrophorus electricus AChE (eeAChE) (Electrophorus electricus, UniProt O42275); assay: AChE activity assay; assay type: biochemical; conditions: for inhibition of the activity of AChE: eeAChE, result in words; for IC50: AChE IC50, eeAChE, fluorometric assay
metal-free Aβ42 = metal-free Aβ42 (Homo sapiens, UniProt P05067); assay: Aβ42 aggregation inhibition experiments; assay type: biochemical; conditions: [Aβ42] 25 μM, [flavonoid] 50 μM, pH 7.4, 37 °C, 24 h
In short: (§1)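 Freshly prepared Aβ42 (25 μM), metal-free or with ZnCl2 (25 μM), incubated with test compound (50 μM) at pH 7.4, 37 °C, for 24 h with constant agitation. Species sizes were resolved by gel/Western blot probed with anti-Aβ antibody 6E10. Band intensities were quantified and normalized to the matching untreated control (ISample/IControl). Aggregate morphology was imaged by TEM.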

Cu(II)–Aβ42 = Cu(II)–Aβ42 (Homo sapiens, UniProt P05067); assay: Aβ42 aggregation inhibition experiments; assay type: biochemical; conditions: 24 h; for MW distribution of Aβ42 species by gel/Western blot: [Aβ42] 25 μM, [CuCl2] 25 μM, [flavonoid] 50 μM, pH 6.6, 37 °C; for morphology of Aβ42 aggregates by TEM: Cu(II)–Aβ42, [flavonoid] 50 μM
Zn(II)–Aβ42 = Zn(II)–Aβ42 (Homo sapiens, UniProt P05067); assay: Aβ42 aggregation inhibition experiments; assay type: biochemical; conditions: 24 h; for MW distribution of Aβ42 species by gel/Western blot: [Aβ42] 25 μM, [ZnCl2] 25 μM, [flavonoid] 50 μM, pH 7.4, 37 °C; for morphology of Aβ42 aggregates by TEM: Zn(II)–Aβ42, [flavonoid] 50 μM
In short: as §1

[3] = target: preformed metal-free Aβ42 aggregates (Homo sapiens, UniProt P05067); assay: Aβ42 disaggregation experiments; assay type: biochemical; conditions: preformed aggregates (24 h) then [flavonoid] 50 μM 24 h, pH 7.4
In short: (§2)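 Aβ42 (25 μM), with or without metal ions, was pre-incubated for 24 h to form aggregates, then exposed to test compound for a further 24 h. Species sizes were analysed by gel/Western blot with anti-Aβ antibody 6E10. Band intensities were quantified as a ratio to the matching control (ISample/IControl). Morphology was examined by TEM.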

[4] = target: preformed Cu(II)–Aβ42 aggregates (Homo sapiens, UniProt P05067); assay: Aβ42 disaggregation experiments; assay type: biochemical
In short: as §2

Interaction with Cu = assay type: physicochemical; conditions: UV-Vis; indicative of oxidation
In short: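 UV-Vis absorption spectra of test compound (25 μM) recorded with CuCl2 at 0, 12.5, 25, 50 and 125 μM. Medium was 20 mM HEPES, pH 6.6, 150 mM NaCl, or EtOH for some compounds. Additional spectra were taken after adding 0.5, 1 and 2 equiv of CuCl2.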

[5] = target: preformed Zn(II)–Aβ42 aggregates (Homo sapiens, UniProt P05067); assay: Aβ42 disaggregation experiments; assay type: biochemical
In short: as §2

Chain of preformed metal-free Aβ42 aggregates (P05067 672-713): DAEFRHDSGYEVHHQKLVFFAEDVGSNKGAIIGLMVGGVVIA
Chain of metal-free Aβ42 (P05067 672-713): as above
Chain of Cu(II)–Aβ42 (P05067 672-713): as above
Chain of preformed Cu(II)–Aβ42 aggregates (P05067 672-713): as above
Chain of Zn(II)–Aβ42 (P05067 672-713): as above
Chain of Electrophorus electricus AChE (eeAChE) (O42275 24-633): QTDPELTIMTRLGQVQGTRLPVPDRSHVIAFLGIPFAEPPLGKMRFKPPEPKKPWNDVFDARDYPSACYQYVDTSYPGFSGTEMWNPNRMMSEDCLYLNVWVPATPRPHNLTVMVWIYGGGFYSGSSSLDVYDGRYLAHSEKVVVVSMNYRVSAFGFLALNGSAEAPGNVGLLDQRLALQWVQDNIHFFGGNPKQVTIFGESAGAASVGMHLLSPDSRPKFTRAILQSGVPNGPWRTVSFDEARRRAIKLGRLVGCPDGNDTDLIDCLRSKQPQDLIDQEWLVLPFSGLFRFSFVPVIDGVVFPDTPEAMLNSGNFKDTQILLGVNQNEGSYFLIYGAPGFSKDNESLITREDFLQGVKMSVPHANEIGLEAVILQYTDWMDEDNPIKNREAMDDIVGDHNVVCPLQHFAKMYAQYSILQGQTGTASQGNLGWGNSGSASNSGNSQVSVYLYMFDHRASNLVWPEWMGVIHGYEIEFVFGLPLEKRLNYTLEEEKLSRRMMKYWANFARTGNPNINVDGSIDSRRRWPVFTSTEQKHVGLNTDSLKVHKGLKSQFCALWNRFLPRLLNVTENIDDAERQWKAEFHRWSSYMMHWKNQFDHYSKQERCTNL
Chain of preformed Zn(II)–Aβ42 aggregates (P05067 672-713): as the sequence (P05067 672-713) above

## O=c1cc(-c2ccc(O)cc2)oc2cc(O)cc(O)c12 [Api, Apigenin]
[1]
  radical scavenging activity, compared to Trolox: negligible
[2]
  inhibition of the activity of AChE: not inhibited
metal-free Aβ42
  MW distribution of Aβ42 species by gel/Western blot: did not exhibit significant reactivity
Cu(II)–Aβ42
  MW distribution of Aβ42 species by gel/Western blot: did not exhibit significant reactivity
Zn(II)–Aβ42
  MW distribution of Aβ42 species by gel/Western blot: did not exhibit significant reactivity
[3]
  MW distribution of Aβ42 species by gel/Western blot: did not exhibit notable reactivity

## O=c1cc(-c2ccccc2)oc2cc(O)cc(O)c12 [Chr, chrysin]
[1]
  radical scavenging activity, compared to Trolox: negligible
[2]
  inhibition of the activity of AChE: not inhibited
metal-free Aβ42
  MW distribution of Aβ42 species by gel/Western blot: did not exhibit significant reactivity
Cu(II)–Aβ42
  MW distribution of Aβ42 species by gel/Western blot: did not exhibit significant reactivity
Zn(II)–Aβ42
  MW distribution of Aβ42 species by gel/Western blot: did not exhibit significant reactivity
[3]
  MW distribution of Aβ42 species by gel/Western blot: did not exhibit notable reactivity

## O=c1c(O)c(-c2ccccc2)oc2cccc(O)c12 [DHF, 3,5-dihydroxyflavone]
[2]
  IC50: > 2 µM
metal-free Aβ42
  MW distribution of Aβ42 species by gel/Western blot: did not exhibit significant reactivity
Cu(II)–Aβ42
  MW distribution of Aβ42 species by gel/Western blot: did not exhibit significant reactivity
Zn(II)–Aβ42
  MW distribution of Aβ42 species by gel/Western blot: did not exhibit significant reactivity
[3]
  MW distribution of Aβ42 species by gel/Western blot: did not exhibit notable reactivity

## O=c1c(-c2ccccc2)coc2cc(O)cc(O)c12 [DHIF, 5,7-dihydroxyisoflavone]
[1]
  radical scavenging activity, compared to Trolox: negligible
metal-free Aβ42
  MW distribution of Aβ42 species by gel/Western blot: did not exhibit significant reactivity
Cu(II)–Aβ42
  MW distribution of Aβ42 species by gel/Western blot: did not exhibit significant reactivity
Zn(II)–Aβ42
  MW distribution of Aβ42 species by gel/Western blot: did not exhibit significant reactivity
[3]
  MW distribution of Aβ42 species by gel/Western blot: did not exhibit notable reactivity

## O=c1c(O)c(-c2ccccc2)oc2cc(O)cc(O)c12 [Gal, galangin]
metal-free Aβ42
  MW distribution of Aβ42 species by gel/Western blot: did not exhibit significant reactivity
Cu(II)–Aβ42
  morphology of Aβ42 aggregates by TEM: did not significantly alter the morphologies
  MW distribution of Aβ42 species by gel/Western blot: did not exhibit significant reactivity
Zn(II)–Aβ42
  morphology of Aβ42 aggregates by TEM: fibrillar aggregates similar to those from the compound-free Zn(II)–Aβ42 sample
  MW distribution of Aβ42 species by gel/Western blot: did not exhibit significant reactivity
[3]
  MW distribution of Aβ42 species by gel/Western blot: did not exhibit notable reactivity

## O=c1c(-c2ccc(O)cc2)coc2cc(O)cc(O)c12 [Gen, genistein]
metal-free Aβ42
  MW distribution of Aβ42 species by gel/Western blot: did not exhibit significant reactivity
Cu(II)–Aβ42
  MW distribution of Aβ42 species by gel/Western blot: did not exhibit significant reactivity
Zn(II)–Aβ42
  MW distribution of Aβ42 species by gel/Western blot: did not exhibit significant reactivity
[3]
  MW distribution of Aβ42 species by gel/Western blot: did not exhibit notable reactivity

## O=c1cc(-c2ccccc2)oc2cccc(O)c12 [HF, 5-hydroxyflavone]
[1]
  radical scavenging activity, compared to Trolox: negligible
[2]
  IC50: > 2 µM
  inhibition of the activity of AChE: not inhibited
metal-free Aβ42
  MW distribution of Aβ42 species by gel/Western blot: did not exhibit significant reactivity
Cu(II)–Aβ42
  morphology of Aβ42 aggregates by TEM: did not significantly alter the morphologies
  MW distribution of Aβ42 species by gel/Western blot: did not exhibit significant reactivity
Zn(II)–Aβ42
  morphology of Aβ42 aggregates by TEM: fibrillar aggregates similar to those from the compound-free Zn(II)–Aβ42 sample
  MW distribution of Aβ42 species by gel/Western blot: did not exhibit significant reactivity
[3]
  MW distribution of Aβ42 species by gel/Western blot: did not exhibit notable reactivity

## O=c1c(-c2ccccc2)coc2cccc(O)c12 [HIF, 5-hydroxyisoflavone]
[1]
  radical scavenging activity, compared to Trolox: negligible
[2]
  inhibition of the activity of AChE: not inhibited
metal-free Aβ42
  MW distribution of Aβ42 species by gel/Western blot: did not exhibit significant reactivity
Cu(II)–Aβ42
  MW distribution of Aβ42 species by gel/Western blot: did not exhibit significant reactivity
Zn(II)–Aβ42
  MW distribution of Aβ42 species by gel/Western blot: did not exhibit significant reactivity
[3]
  MW distribution of Aβ42 species by gel/Western blot: did not exhibit notable reactivity

## O=c1c(O)c(-c2ccc(O)cc2)oc2cc(O)cc(O)c12 [Kae, kaempferol]
metal-free Aβ42
  MW distribution of Aβ42 species by gel/Western blot: did not significantly influence
Cu(II)–Aβ42
  morphology of Aβ42 aggregates by TEM: amorphous assemblies distinct from native Aβ42 fibrils
  MW distribution of Aβ42 species by gel/Western blot: increased the signal in the range of ca. 7–50 kDa
Zn(II)–Aβ42
  morphology of Aβ42 aggregates by TEM: fibrillar aggregates similar to those from the compound-free Zn(II)–Aβ42 sample
  MW distribution of Aβ42 species by gel/Western blot: did not significantly influence
[3]
  MW distribution of Aβ42 species by gel/Western blot: did not impact
[4]
  morphology of preformed aggregates by TEM: a mixture of amorphous aggregates and thinner chopped fibrils
Interaction with Cu
  absorption band at ca. 400–440 nm at greater Cu(II) concentrations: diminished

## O=c1cc(-c2ccc(O)c(O)c2)oc2cc(O)cc(O)c12 [Lut, luteolin]
metal-free Aβ42
  MW distribution of Aβ42 species by gel/Western blot: minor change
Cu(II)–Aβ42
  morphology of Aβ42 aggregates by TEM: decreased the degree of branching in the fibrils
  MW distribution of Aβ42 species by gel/Western blot: increased the signal in the range of ca. 7–50 kDa
Zn(II)–Aβ42
  morphology of Aβ42 aggregates by TEM: thinner chopped fibrils
  MW distribution of Aβ42 species by gel/Western blot: altered the aggregation of Zn(II)–Aβ42, resulting in diverse MW distributions from ca. 15 to 50 kDa
[3]
  MW distribution of Aβ42 species by gel/Western blot: did not impact
[4]
  morphology of preformed aggregates by TEM: a mixture of amorphous aggregates and thinner chopped fibrils

## O=c1c(-c2ccc(O)c(O)c2)coc2cc(O)cc(O)c12 [Oro, orobol]
metal-free Aβ42
  MW distribution of Aβ42 species by gel/Western blot: minor change
Cu(II)–Aβ42
  morphology of Aβ42 aggregates by TEM: thinner and shorter aggregates
  MW distribution of Aβ42 species by gel/Western blot: significantly decreased the band intensity of the entire range (7–270 kDa)
Zn(II)–Aβ42
  morphology of Aβ42 aggregates by TEM: thinner chopped fibrils
  MW distribution of Aβ42 species by gel/Western blot: altered the aggregation of Zn(II)–Aβ42, resulting in diverse MW distributions from ca. 15 to 50 kDa
[3]
  MW distribution of Aβ42 species by gel/Western blot: very mildly varied the MW distribution
[4]
  morphology of preformed aggregates by TEM: a mixture of amorphous aggregates and thinner chopped fibrils
[5]
  morphology of preformed aggregates by TEM: shorter fibrils

## O=c1c(O)c(-c2ccc(O)c(O)c2)oc2cc(O)cc(O)c12 [Que, Quercetin]
metal-free Aβ42
  MW distribution of Aβ42 species by gel/Western blot: minor change
Cu(II)–Aβ42
  morphology of Aβ42 aggregates by TEM: significantly shorter fibrillar aggregates
  MW distribution of Aβ42 species by gel/Western blot: increased the smearing band intensity at ca. 7–270 kDa
Zn(II)–Aβ42
  morphology of Aβ42 aggregates by TEM: thinner chopped fibrils
  MW distribution of Aβ42 species by gel/Western blot: altered the aggregation of Zn(II)–Aβ42, resulting in diverse MW distributions from ca. 15 to 50 kDa
[3]
  MW distribution of Aβ42 species by gel/Western blot: very mildly varied the MW distribution
[4]
  morphology of preformed aggregates by TEM: a mixture of amorphous aggregates and thinner chopped fibrils
[5]
  morphology of preformed aggregates by TEM: shorter fibrils
Interaction with Cu
  absorption band at ca. 400–440 nm at greater Cu(II) concentrations: diminished

Source: article PMC8162271 (Chemical Science, 2020)
